Assay type in all cases: functional
Assay [1] deals with L1210. Nature of the assay: Concentration required to reduce leukemia L1210 cell growth […]. The following applies: Mus musculus, read-out: ID50 (the source's name).
Assay [2] relates to PRK. Nature of the assay: Concentration required to reduce Herpes simplex virus type 1 induced cytopathogenicity in primary rabbit kidney (PRK) cell cultures. The following applies: Human alphaherpesvirus 1, PRK; read-out: ID50 (the source's name).
For assay [3], the system named is PRK. Nature of the assay: Concentration required to reduce Herpes simplex virus type 2 induced cytopathogenicity in primary rabbit kidney (PRK) cell cultures. The following applies: Human alphaherpesvirus 2, PRK; read-out: ID50 (the source's name).
Assay [4] has as its system PRK. Nature of the assay: Concentration required to reduce Vaccinia virus induced cytopathogenicity in primary rabbit kidney (PRK) cell cultures. The conditions noted are these: Orthopoxvirus vaccinia, read-out: ID50 (the source's name).
The subject of assay [5] is PRK. Nature of the assay: Inhibitory activity against incorporation of deoxy-[1',2'-3H]uridine (dUrd) into the DNA of uninfected primary rabbit kidney (PRK) cell cultures. The following applies: Oryctolagus cuniculus, read-out: ID50 (the source's name). The essentials: (§1)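 Uninfected primary rabbit kidney cells were used as a cytotoxicity measure. Incorporation of [methyl-3H]dThd or [1',2'-3H]dUrd into cellular DNA was followed with compound present.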

Assay [6] relates to PRK. Nature of the assay: Inhibitory activity against incorporation of deoxy-[methyl.3H-]-thymidine (dThd) into the DNA of uninfected primary rabbit kidney (PRK) cell cultures. The following applies: Oryctolagus cuniculus, read-out: ID50 (the source's name). The essentials:
as §1

Assay [7] relates to L1210. Nature of the assay: Inhibitory activity against incorporation of deoxy-[methyl.3H-]-thymidine (dThd) into the DNA of murine leukemia L1210 cell cultures. The conditions noted are these: Mus musculus, read-out: ID50 (the source's name).

Values after ≈ are worked out from the molar mass of the structure shown.

For the compound `CCC#Cc1cn([C@H]2C[C@H](O)[C@@H](CO)O2)c(=O)[nH]c1=O`, the IC50 in assay [1] is above 1000 µg/mL; in assay [2] it was 4 µg/mL (≈ 14.3 µM); in assay [3], 32 µg/mL (≈ 114 µM); in assay [4], 7 µg/mL (≈ 25 µM); in assay [5] it was 2 µg/mL (≈ 7.14 µM); in assay [6], 13 µg/mL (≈ 46.4 µM).
With `Cc1ccc(S(=O)(=O)OCCC#Cc2cn([C@H]3C[C@H](O)[C@@H](CO)O3)c(=O)[nH]c2=O)cc1`, the IC50 in assay [7] was 112 µg/mL (≈ 249 µM); in assay [1], above 200 µg/mL; in assay [2], 33 µg/mL (≈ 73.3 µM); in assay [3], 63 µg/mL (≈ 140 µM); in assay [4], 10 µg/mL (≈ 22.2 µM); in assay [5], 44 µg/mL (≈ 97.7 µM). Also, the IC50 in assay [6] came out at 13 µg/mL (≈ 28.9 µM).
Turning to `COCC#Cc1cn([C@H]2C[C@H](O)[C@@H](CO)O2)c(=O)[nH]c1=O`, the IC50 came out at 254 µg/mL (≈ 857 µM) in assay [1]; 1 µg/mL (≈ 3.38 µM) in assay [2]; 2 µg/mL (≈ 6.75 µM) in assay [3]; 2 µg/mL (≈ 6.75 µM) in assay [4]; 2 µg/mL (≈ 6.75 µM) in assay [5]; 16 µg/mL (≈ 54 µM) in assay [6].
On to `CCCC/C=C\c1cn([C@H]2C[C@H](O)[C@@H](CO)O2)c(=O)[nH]c1=O`, for which the IC50 in assay [7] was 39 µg/mL (≈ 126 µM); in assay [1] it was 361 µg/mL (≈ 1160 µM); in assay [2], above 400 µg/mL; in assay [3], above 200 µg/mL; in assay [4], above 400 µg/mL; in assay [5] it was 34 µg/mL (≈ 110 µM). In addition, the IC50 in assay [6] came to 5 µg/mL (≈ 16.1 µM).
With `C#Cc1cn([C@H]2C[C@H](O)[C@@H](CO)O2)c(=O)[nH]c1=O`, the IC50 came to 0.09 µg/mL (≈ 0.357 µM) in assay [1]; 0.5 µg/mL (≈ 1.98 µM) in assay [2]; 1 µg/mL (≈ 3.96 µM) in assay [3]; 0.1 µg/mL (≈ 0.396 µM) in assay [4]; 0.05 µg/mL (≈ 0.198 µM) in assay [5]; 3 µg/mL (≈ 11.9 µM) in assay [6].
In the case of `CC#Cc1cn([C@H]2C[C@H](O)[C@@H](CO)O2)c(=O)[nH]c1=O`, the IC50 in assay [1] came out at 164 µg/mL (≈ 616 µM); in assay [2], 0.3 µg/mL (≈ 1.13 µM); in assay [3], 0.7 µg/mL (≈ 2.63 µM); in assay [4], 0.4 µg/mL (≈ 1.5 µM); in assay [5], 0.7 µg/mL (≈ 2.63 µM); in assay [6], 3 µg/mL (≈ 11.3 µM).
Regarding `O=c1[nH]c(=O)n([C@H]2C[C@H](O)[C@@H](CO)O2)cc1C#Cc1ccccc1`, the IC50 in assay [7] was 120 µg/mL (≈ 365 µM); in assay [1] it was 494 µg/mL (≈ 1500 µM); in assay [2] it was above 400 µg/mL; in assay [3], above 400 µg/mL; in assay [4], above 400 µg/mL; in assay [5], 77 µg/mL (≈ 235 µM). For the same compound, the IC50 in assay [6] is 23 µg/mL (≈ 70.1 µM).
In the case of `CC(C)(C)C#Cc1cn([C@H]2C[C@H](O)[C@@H](CO)O2)c(=O)[nH]c1=O`, the IC50 turned out to be 287 µg/mL (≈ 931 µM) in assay [1]; 4 µg/mL (≈ 13 µM) in assay [2]; 19 µg/mL (≈ 61.6 µM) in assay [3]; 7 µg/mL (≈ 22.7 µM) in assay [4]; 2 µg/mL (≈ 6.49 µM) in assay [5]; 6 µg/mL (≈ 19.5 µM) in assay [6].
Turning to `CCCCC#Cc1cn([C@H]2C[C@H](O)[C@@H](CO)O2)c(=O)[nH]c1=O`, the IC50 in assay [7] amounted to 47 µg/mL (≈ 152 µM); in assay [1], 1000 µg/mL (≈ 3240 µM); in assay [2], 108 µg/mL (≈ 350 µM); in assay [3] it was 350 µg/mL (≈ 1140 µM); in assay [4] it was 45 µg/mL (≈ 146 µM); in assay [5], 59 µg/mL (≈ 191 µM). In assay [6], the IC50 came to 45 µg/mL (≈ 146 µM).
In the case of `O=c1[nH]c(=O)n([C@H]2C[C@H](O)[C@@H](CO)O2)cc1C#CCCCO`, the IC50 is 280 µg/mL (≈ 902 µM) in assay [1]; above 400 µg/mL in assay [2]; above 400 µg/mL in assay [3]; 125 µg/mL (≈ 403 µM) in assay [4]; above 156 µg/mL in assay [5]; above 200 µg/mL in assay [6].
Take `CCCCCCc1cn([C@H]2C[C@H](O)[C@@H](CO)O2)c(=O)[nH]c1=O`: the IC50 amounted to 301 µg/mL (≈ 964 µM) in assay [1]; 400 µg/mL (≈ 1280 µM) in assay [2]; 350 µg/mL (≈ 1120 µM) in assay [3]; 300 µg/mL (≈ 960 µM) in assay [4]; 52 µg/mL (≈ 166 µM) in assay [5]; 7 µg/mL (≈ 22.4 µM) in assay [6].
Turning to `CCCCCC#Cc1cn([C@H]2C[C@H](O)[C@@H](CO)O2)c(=O)[nH]c1=O`, the IC50 in assay [7] is 45 µg/mL (≈ 140 µM); in assay [1] it was 219 µg/mL (≈ 679 µM); in assay [2], above 400 µg/mL; in assay [3] it was above 400 µg/mL; in assay [4], 70 µg/mL (≈ 217 µM); in assay [5], 33 µg/mL (≈ 102 µM). The IC50 in assay [6] worked out at 9 µg/mL (≈ 27.9 µM).
In the case of `O=c1[nH]c(=O)n([C@H]2C[C@H](O)[C@@H](CO)O2)cc1C#CCO`, the IC50 in assay [1] was above 1000 µg/mL; in assay [2] it was 36 µg/mL (≈ 128 µM); in assay [3] it was 37 µg/mL (≈ 131 µM); in assay [4] it was 10 µg/mL (≈ 35.4 µM); in assay [5] it was 8 µg/mL (≈ 28.3 µM); in assay [6], 68 µg/mL (≈ 241 µM).
On to `O=c1[nH]c(=O)n([C@H]2C[C@H](O)[C@@H](CO)O2)cc1C#CCCO`, for which the IC50 in assay [1] is above 1000 µg/mL; in assay [2], 18 µg/mL (≈ 60.8 µM); in assay [3], 47 µg/mL (≈ 159 µM); in assay [4], 10 µg/mL (≈ 33.8 µM); in assay [5] it was 13 µg/mL (≈ 43.9 µM); in assay [6], 73 µg/mL (≈ 246 µM).
As to `CCCC#Cc1cn([C@H]2C[C@H](O)[C@@H](CO)O2)c(=O)[nH]c1=O`, the IC50 in assay [1] is above 1000 µg/mL; in assay [2], 4 µg/mL (≈ 13.6 µM); in assay [3], 90 µg/mL (≈ 306 µM); in assay [4], 7 µg/mL (≈ 23.8 µM); in assay [5], 3 µg/mL (≈ 10.2 µM); in assay [6], 9 µg/mL (≈ 30.6 µM).
With `CC(C)(C)C#Cc1cn(C2O[C@H](CO)[C@@H](O)[C@H]2O)c(=O)[nH]c1=O` (some centres not stated), the IC50 in assay [7] was above 1000 µg/mL; in assay [2] it was above 400 µg/mL; in assay [3] it was above 400 µg/mL; in assay [4], above 400 µg/mL; in assay [5] it was above 400 µg/mL; in assay [6] it was above 400 µg/mL.
Consider `CCC#Cc1cn(C2O[C@H](CO)[C@@H](O)[C@@H]2O)c(=O)[nH]c1=O` (some centres not stated), for which the IC50 in assay [7] was above 1000 µg/mL; in assay [1] it was above 1000 µg/mL; in assay [2] it was 200 µg/mL (≈ 675 µM); in assay [3] it was above 400 µg/mL; in assay [4], above 400 µg/mL; in assay [5] it was 215 µg/mL (≈ 726 µM). Also, in assay [6], the IC50 stood at 120 µg/mL (≈ 405 µM).
Turning to `CC#Cc1cn(C2O[C@H](CO)[C@@H](O)[C@@H]2O)c(=O)[nH]c1=O` (some centres not stated), the IC50 in assay [7] is above 1000 µg/mL; in assay [1], 36 µg/mL (≈ 128 µM); in assay [2], 20 µg/mL (≈ 70.9 µM); in assay [3], 50 µg/mL (≈ 177 µM); in assay [4], 200 µg/mL (≈ 709 µM); in assay [5], above 100 µg/mL. For the same compound, the IC50 in assay [6] is 92 µg/mL (≈ 326 µM).
With `O=c1[nH]c(=O)n([C@H]2C[C@H](O)[C@@H](CO)O2)cc1/C=C/Br` [BRIVUDINE], the IC50 turned out to be 0.001 µg/mL (≈ 0.003 µM) in assay [1]; 0.007 µg/mL (≈ 0.021 µM) in assay [2]; 2.5 µg/mL (≈ 7.5 µM) in assay [3]; 5 µg/mL (≈ 15 µM) in assay [4]; 25 µg/mL (≈ 75 µM) in assay [5]; 90 µg/mL (≈ 270 µM) in assay [6].
`O=c1[nH]c(=O)n([C@H]2C[C@H](O)[C@@H](CO)O2)cc1I` [IDOXURIDINE]: the IC50 in assay [1] is 61 µg/mL (≈ 172 µM); in assay [2] it was 0.15 µg/mL (≈ 0.424 µM); in assay [3], 0.3 µg/mL (≈ 0.847 µM); in assay [4], 0.2 µg/mL (≈ 0.565 µM); in assay [5], 0.12 µg/mL (≈ 0.339 µM); in assay [6] it was 1.5 µg/mL (≈ 4.24 µM).

The values above are taken from ChEMBL document CHEMBL1122479, “Nucleic acid related compounds. 40. Synthesis and biological activities of 5-alkynyluracil nucleosides” (1983).
